Bioassay records: PubChem, The Scripps Research Institute Molecular Screening Center
M5 antag = antagonists of human muscarinic M5 receptor (CHRM5) | P08912 | CHO-hM5 cells, Fluo-8 calcium fluorescence, ACh EC80 | inhibition, % at 3 µM | actives 0.59% (n = 360,000) | AID 624040;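 active = inhibition above a per-plate cutoff, the mean of that plate's test compounds plus 3 SD, cut at about 27% in these data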
CHRM4 antagonist = antagonists of human muscarinic M4 receptor (CHRM4) | inhibition, % at 3 µM | actives 0.73% (n = 360,000) | P08173 | AID 624125 | CHO-hM4 cells, ACh EC80, Fluo-8 calcium fluorescence;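 active = inhibition above its plate's cutoff, the mean inhibition of sample wells plus 3 SD, cut at about 27% in these data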
Target sequence (P08173 whole entry, looked up): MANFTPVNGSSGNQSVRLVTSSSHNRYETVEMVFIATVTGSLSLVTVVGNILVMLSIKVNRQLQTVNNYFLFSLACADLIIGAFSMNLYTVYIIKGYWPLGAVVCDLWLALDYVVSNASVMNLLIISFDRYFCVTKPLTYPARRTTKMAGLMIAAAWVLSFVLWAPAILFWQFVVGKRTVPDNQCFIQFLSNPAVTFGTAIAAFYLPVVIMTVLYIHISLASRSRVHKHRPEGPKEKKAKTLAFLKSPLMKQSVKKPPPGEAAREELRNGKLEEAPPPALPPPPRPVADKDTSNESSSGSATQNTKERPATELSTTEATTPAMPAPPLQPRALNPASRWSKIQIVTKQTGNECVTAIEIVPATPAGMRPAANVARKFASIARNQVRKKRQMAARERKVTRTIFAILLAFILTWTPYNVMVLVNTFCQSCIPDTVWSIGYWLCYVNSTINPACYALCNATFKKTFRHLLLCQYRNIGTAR
CHRM5 PAM = CHRM5 positive allosteric modulation | P08912 | activation, % at 3 µM | CHO-K1 hM5, Fluo-8 calcium, ACh EC20 PAM; 0% = ACh EC20, 100% = ACh EC100 | actives 0.3% (n = 360,000) | AID 624038;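 active = activation above the run cutoff, the mean activation of all test compounds plus 3 SD, cut at about 18% in these data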
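Assay system – human M5 receptor in CHO-K1 cells · Read-out – % activation, ACh-normalized · Technique – Fluo-8 calcium fluorescence · Dosing – single-point, 3 µM nominal · Incubation – Fluo-8 loading 80 min at 37 °C plus 30 min room temperature · Repeats – singlicate, one well per test compound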
CHRM5 agonist = agonists of human muscarinic M5 receptor (CHRM5); P08912; CHO-K1 hM5 cells, Fluo-8 calcium fluorescence; 0% DMSO wells, 100% maximal acetylcholine response; activation, % at 3 µM; actives 0.19% (n = 360,000); AID 624037;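 active = activation above the run's mean over test compounds plus 3 SD, cut at about 23% in these data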;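 also: signal is peak over basal fluorescence ratio across the kinetic read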
CHRM4 PAM = CHRM4 positive allosteric modulation. actives 0.4% (n = 360,000). activation, % at 3 µM. CHO-K1 hM4/Gqi5, Fluo-8 calcium fluorescence, ACh EC20; 0% = ACh EC20, 100% = maximal ACh. P08173;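 active = activation above its plate's cutoff, the mean activation of sample wells plus 3 SD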
CHRM4 agonist = agonists of human muscarinic M4 receptor (CHRM4); AID 624127; P08173; actives 0.14% (n = 360,000); CHO-K1 hM4/Gqi5, Fluo-8 calcium fluorescence; vehicle 0%, full acetylcholine response 100%; activation, % at 3 µM;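 active = activation above the run mean over all test wells plus 3 SD, cut at about 32% in these data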;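 also: peak over basal fluorescence ratio per well then scaled between controls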
Of the large screens only hits and unclear results are named; the others gave an inactive call. In the library only some 1.8% were active in any assay of this set; here they are far more common.

O=C(NCC[C@@H]1CC[C@@H](NS(=O)(=O)Cc2ccccc2)[C@@H](CO)O1)C1CC1	none
Cc1ccc(S(=O)(=O)N(C)C)cc1NC(=O)C1CCCN(C(=O)c2ccc(Cl)cc2)C1 (stereo not given)	none
CSc1ccccc1C(=O)NC1CCCc2ccccc21 (stereo not given)	none
OC[C@@H]1CN(Cc2ccccc2)C[C@H](n2cnc3c(NCc4ccco4)ncnc32)O1	none
Cc1ccc(C)c(N(CC(=O)NC2CCCC2)S(=O)(=O)c2ccccc2)c1	none
CCCCCCc1c(C)c2ccc(OCC(=O)N[C@@H](Cc3ccccc3)C(=O)O)cc2oc1=O	none
Cc1cccc(OCc2n(CC(=O)OC3CC(C)CCC3C(C)C)c3ccccc3[n+]2C)c1 (stereo not given)	M5 antag 40, CHRM4 antagonist 39
CCN1CCN(S(=O)(=O)c2ccc(Cl)c(C(=O)N(C)CCOc3ccc(Cl)cc3)c2)CC1	none
Cc1ccc2nc(NCCNC(=O)c3ccccc3)c(C#N)cc2c1	CHRM4 antagonist 51.1
COc1ccc(C(C)=O)cc1CSc1nc2cc(C(=O)O)ccc2c(=O)n1Cc1ccccc1	CHRM4 antagonist 28
COc1ccc(CN2CCC(Cc3ccccc3)CC2)cc1OC	none
COc1ccc(OCCN2CCC(C(=O)NC(c3ccc(F)cc3)c3ncccc3C)CC2)cc1 (stereo not given)	none
COc1ccc(CN2C(=NC(=O)c3ccccc3)SC3CS(=O)(=O)CC32)cc1 (stereo not given)	none
Cc1cc(/C=C2\SC(=S)N(Cc3ccco3)C2=O)c(C)n1-c1cccnc1	none
COCCCNC(=O)N1c2ccccc2Sc2ccccc21	none
O=S(=O)(Cc1ccccc1)N1CCN(C/C=C/c2ccccc2)CC1	none
O=C(C[C@H]1C/C=C/CC[C@H](Cc2ccc(F)cc2)C(=O)O[C@H](c2ccccc2)CNC1=O)NCCO	none
Cc1onc(-c2ccccc2)c1C(=O)NNC(=S)NC(=O)c1ccc(Cl)cc1Cl	CHRM5 agonist 30, CHRM4 agonist 113
OCCN1CCN(CC/C=C2/c3ccccc3Sc3ccc(C(F)(F)F)cc32)CC1	none
CC(C)Cn1c(-c2ccncc2)n[nH]c1=S	none
O=C(O)[C@@H]1CCCN1S(=O)(=O)c1cccc(S(=O)(=O)N2CCC[C@H]2C(=O)O)c1	none
CN1CCC(OC2c3ccccc3CCc3ccccc32)CC1	M5 antag 99, CHRM4 antagonist 99
CCOC(=O)C(C(=O)Nc1ccccc1)C1CCCCC1 (stereo not given)	none
CCc1nc2ccc(C(=O)NCCN3CCCC3)cn2c1N(C)Cc1ccc(OC)cc1	CHRM4 antagonist 56
COc1ccc(-c2nnc(SCC(=O)NCC3CCCO3)o2)cc1 (stereo not given)	none
CC(=O)SC1CC(=O)N(c2c(C)cccc2C)C1=O (stereo not given)	CHRM5 PAM 21
N#C/C(=C\c1ccc(Sc2nc3ccccc3[nH]2)o1)c1ccccc1	none
CCOC(=O)C(=N/O)/C(C)=N/NC(=O)C(=O)Nc1ccc(Cl)cc1	M5 antag 27
CC(C)NC(=O)N(O)C1N(C(C)C)C(=O)N(Cc2ccc3c(c2)OCO3)C1(C)C (stereo not given)	CHRM4 antagonist 30.4
O=C(NCC1CCN(Cc2ccc(F)cc2)CC1)C1CCCN(c2ncnc3c2nc2n3CCCCC2)C1 (stereo not given)	CHRM4 antagonist 36.3
Cc1sc2ncnc(N/N=C/c3ccc(O)cc3)c2c1C	none
O=C(OCCN1CCCC1)C1(c2ccccc2)CCCC1	M5 antag 99, CHRM4 antagonist 94
C=CCN1CC(=O)N2Cc3[nH]c4ccccc4c3C[C@H]2C1=O	CHRM4 antagonist 43.1
NC(Cc1ccc(F)cc1)c1csc(NC(=O)NC(c2ccccc2)c2ccccc2)n1 (stereo not given)	CHRM4 antagonist 28
CC(C)NC(=O)Cc1ccc(Br)cc1	none
C=CCNC(=O)Nc1ccc(Cl)cn1	CHRM4 PAM 20.8
CC(=O)Nc1ccc(NC(=O)C(C)Oc2ccc(C)nc2[N+](=O)[O-])cc1 (stereo not given)	none
Cc1ccc(NC(=O)C2CCN(S(=O)(=O)c3ccc(N4CCCC4=O)cc3)CC2)cc1Cl	M5 antag 50
Cc1sc2ncnc(N/N=C/c3ccccc3O)c2c1C	CHRM4 PAM 30
O=C(CNCc1ccc(F)cc1)Nc1cc(S(=O)(=O)N2CCOCC2)ccc1Cl	none
COc1ccccc1P(=O)(Cc1ccccc1)c1ccccc1 (stereo not given)	none
COc1ccc(/C(O)=C2/C(=O)C(=O)N(CCCN3CCOCC3)C2c2ccc(OC)cc2)cc1 (stereo not given)	M5 antag 32
COCCNC(=O)C1(C)CCCN(C(=O)c2c(F)ccc(C)c2F)C1 (stereo not given)	none
CC(C)c1cc(-c2cc(C(=O)NCc3ccccc3)on2)nc(NCC2CC2)n1	M5 antag 28, CHRM4 antagonist 41, CHRM5 agonist 36, CHRM4 agonist 43
CN(C)c1ccc(C(=O)OCC(=O)NC2CCCCC2)cc1	CHRM5 PAM 35
CCCc1nnc(SCc2ccc(C(=O)OC)o2)n1N	none
COc1ccc(C2=Nn3c(nnc3-c3ccc(OC)cc3)SC2)cc1	CHRM4 antagonist 27.6
S=C(c1ccc(-c2ccc(Cl)cc2Cl)o1)N1CCCC1	CHRM5 PAM 22
CCOc1ccc(N/C(=N/c2nc(C)cc(C)n2)NC(=O)CC)cc1	none
Cc1c(Br)c([N+](=O)[O-])nn1CC(=O)N1CCc2ccccc21	none
CCC1(c2ccc(F)cc2)NC(=O)N(CC(=O)N2CCc3ccccc32)C1=O (stereo not given)	CHRM5 agonist 38
Cn1c(N)c(C(=O)COC(=O)Cc2ccsc2)c(=O)n(C)c1=O	CHRM4 PAM 22
CCCN(CC(=O)Nc1ccccc1C)C(=O)c1cccc(S(=O)(=O)N2CCc3ccccc3C2)c1	M5 antag 28
Cc1noc(C)c1S(=O)(=O)Nc1ccc2c(c1)CC(=O)N([C@H](C)CO)C[C@H](C)[C@H](CN(C)S(=O)(=O)c1ccc(F)cc1)O2	CHRM4 antagonist 59
CC(=O)c1ccc(OCC(=O)Nc2nnc(C3CC3)s2)cc1	none
Cc1c(CC(=O)NCCCCCC(=O)O)c(=O)oc2c(C)c3oc4c(c3cc12)CCCC4	CHRM4 PAM 14
O=S(=O)(c1ccccc1)N1CCC(Oc2ccc(-n3cnnn3)cc2)CC1	CHRM4 antagonist 28.2
CC(=O)c1ccc(S(=O)(=O)NCCC(=O)NC2CCN(Cc3ccccc3)CC2)cc1	CHRM5 PAM 18.7
CCNC(=O)c1ccc(CSc2nc3ccccc3s2)cc1	M5 antag 34
O=C(NCc1ccccc1)NC12CC3CC(CC(C3)C1)C2	CHRM5 PAM 19.7
COc1ccc(C(C(=O)NC(C)(C)C)n2c(=O)c(-c3cc4ccccc4[nH]3)nc3ccccc32)cc1 (stereo not given)	none
COc1ccc(NC(=O)C2Cc3c(-c4ccccc4)ccnc3O2)cc1OC (stereo not given)	none
Cc1ccc(S(=O)(=O)Nc2ccc3nc(C)sc3c2)cc1	M5 antag 30
